Measurements as given in ChEMBL document CHEMBL6092210, “Synthesis, in vitro and in vivo biological evaluation of novel dual compounds targeting both acetylcholinesterase and serotonergic 5-HT4 receptors with potential interest in the treatment of Alzheimer's disease” (Eur J Med Chem, 2024).

What was measured:
[1] = MRT in C57BL6 mouse at 0.3 to 3 mg/kg, iv; assay type: ADME, organism-based; settings: in vivo, dose 0.3-3 mg/kg
In short: (§1)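 Single iv dose of 0.3, 1 or 3 mg/kg in 0.9 % saline, three animals per dose (C57Bl6 mice, Wistar rats). Terminal cardiac-puncture blood under isoflurane at six time points. Plasma protein-precipitated and assayed by UHPLC–MS/MS (LLOQ 1 ng/mL). Parameters from non-compartmental analysis.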

Cytochrome P450 2B6 = target: T1, Cytochrome P450 2B6 (Homo sapiens, UniProt P20813); test: Inhibition of CYP2B6 in human liver microsomes using bupropion as substrate; assay type: ADME, Microsome
T1 sequence (P20813 whole entry): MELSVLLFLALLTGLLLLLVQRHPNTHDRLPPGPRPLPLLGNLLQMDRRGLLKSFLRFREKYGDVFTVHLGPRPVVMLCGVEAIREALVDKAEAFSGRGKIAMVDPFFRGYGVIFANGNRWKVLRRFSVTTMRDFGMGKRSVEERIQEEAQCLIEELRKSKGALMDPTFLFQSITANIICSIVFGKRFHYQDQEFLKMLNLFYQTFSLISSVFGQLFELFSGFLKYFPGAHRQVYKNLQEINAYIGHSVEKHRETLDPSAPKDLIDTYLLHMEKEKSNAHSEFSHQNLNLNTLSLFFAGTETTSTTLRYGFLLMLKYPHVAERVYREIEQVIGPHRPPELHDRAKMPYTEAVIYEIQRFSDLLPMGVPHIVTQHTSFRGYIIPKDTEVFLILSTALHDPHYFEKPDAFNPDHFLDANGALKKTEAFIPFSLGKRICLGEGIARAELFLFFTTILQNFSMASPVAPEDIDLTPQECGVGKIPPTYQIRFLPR
In short: (§2)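 Human liver microsomes with a cocktail of CYP-specific probe substrates; metabolite formation monitored for each probe reaction. Test compound (fumarate) at 0.01, 0.1, 1, 10 and 100 μM. Control inhibitors run at a single concentration for each probe reaction. IC50 estimated.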

[2] = Drug metabolism in human liver microsome measured at 10 mins by UPLC/QE-orbitrap-MS method; assay type: ADME; settings: microsomes
In short: (§3)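 Test compound as fumarate salt incubated with human, dog, mouse or rat liver microsomes over 0–60 min. Parent remaining measured by UPLC/QE-orbitrap-MS as relative LC/MS peak area (% of 0 min), n = 1.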

Cytochrome P450 2C8 = target: T2, Cytochrome P450 2C8 (Homo sapiens, UniProt P10632); test: Inhibition of CYP2C8 in human liver microsomes using repaglinide as substrate; assay type: ADME, Microsome; in short: as §2
T2 sequence (P10632 whole entry): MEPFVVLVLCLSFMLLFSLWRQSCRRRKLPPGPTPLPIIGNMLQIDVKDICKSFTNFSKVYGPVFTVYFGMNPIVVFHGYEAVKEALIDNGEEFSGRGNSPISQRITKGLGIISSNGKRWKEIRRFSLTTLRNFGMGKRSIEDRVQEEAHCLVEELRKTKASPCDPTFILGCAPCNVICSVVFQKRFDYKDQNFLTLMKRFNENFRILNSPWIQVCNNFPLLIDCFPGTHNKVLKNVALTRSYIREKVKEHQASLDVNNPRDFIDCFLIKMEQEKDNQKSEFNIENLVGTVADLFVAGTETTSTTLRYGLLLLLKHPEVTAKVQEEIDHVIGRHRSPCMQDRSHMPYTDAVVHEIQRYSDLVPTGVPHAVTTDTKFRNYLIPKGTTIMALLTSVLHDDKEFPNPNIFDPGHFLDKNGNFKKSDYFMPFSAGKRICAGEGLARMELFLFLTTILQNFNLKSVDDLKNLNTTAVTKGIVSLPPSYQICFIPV

[3] = Drug metabolism in dog liver microsome measured at 40 mins by UPLC/QE-orbitrap-MS method; assay type: ADME, Canis lupus familiaris; settings: microsomes; in short: as §3
[4] = MRT in Wistar rat at 0.3 to 3 mg/kg, iv; assay type: ADME, organism-based; settings: in vivo, dose 0.3-3 mg/kg; in short: as §1
Cytochrome P450 2D6 = Cytochrome P450 2D6 (Homo sapiens, UniProt P10635); test: Inhibition of CYP2D6 in human liver microsomes using dextromethorphan as substrate; assay type: ADME, Microsome; in short: as §2
Cytochrome P450 2D6, sequence (P10635 whole entry): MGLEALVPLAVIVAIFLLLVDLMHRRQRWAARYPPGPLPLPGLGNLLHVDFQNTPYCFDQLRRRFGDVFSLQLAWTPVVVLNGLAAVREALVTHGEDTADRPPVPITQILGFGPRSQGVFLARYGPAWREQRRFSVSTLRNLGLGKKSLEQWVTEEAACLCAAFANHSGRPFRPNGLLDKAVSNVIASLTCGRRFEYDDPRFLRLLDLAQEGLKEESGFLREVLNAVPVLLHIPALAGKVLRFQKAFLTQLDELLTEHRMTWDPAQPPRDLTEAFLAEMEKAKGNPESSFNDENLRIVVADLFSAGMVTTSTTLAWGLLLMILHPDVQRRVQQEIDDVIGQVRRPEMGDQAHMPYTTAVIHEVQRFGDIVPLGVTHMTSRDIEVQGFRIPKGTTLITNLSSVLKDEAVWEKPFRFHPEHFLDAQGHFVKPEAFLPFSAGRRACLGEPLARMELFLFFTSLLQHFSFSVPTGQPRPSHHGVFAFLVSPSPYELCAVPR

[5] = Drug metabolism in rat liver microsome measured at 60 mins by UPLC/QE-orbitrap-MS method; assay type: ADME; settings: microsomes, 1 h; in short: as §3

COc1cc(N)c(F)cc1C(=O)CCC1CCN(CC2CCCCC2)CC1.O=C(O)/C=C/C(=O)O
MRT [1]: 1.15 h
IC50 (Cytochrome P450 2B6): 95.7 µM
Drug metabolism [2]: 89%
IC50 (Cytochrome P450 2C8): > 100 µM
Drug metabolism [3]: 40%
MRT [4]: 1.15 h
IC50 (Cytochrome P450 2D6): 0.6 µM
Drug metabolism [5]: 6%
